# Experimental data published in ChEMBL document CHEMBL1132571, “1-aryl-4-[(5-methoxy-1,2,3, 4-tetrahydronaphthalen-1-yl)alkyl]piperazines and their analogues: influence of the stereochemistry of the tetrahydronaphthalen-1-yl nucleus on 5-HT1A receptor affinity and selectivity versus alpha1 and D2 receptors. 5” (J Med Chem, 1999).
# Key:
# [1] = Selectivity for alpha-1 receptor compared to 5-HT1A receptor.
# [2] = target: T1, Adrenergic receptor alpha-1 (Rattus norvegicus, UniProt P15823+P23944+P43140); assay: In vitro inhibition of [3H]prazosin binding to rat alpha-1 adrenergic receptors.; assay type: protein assay
# T1 sequence (P15823 whole entry): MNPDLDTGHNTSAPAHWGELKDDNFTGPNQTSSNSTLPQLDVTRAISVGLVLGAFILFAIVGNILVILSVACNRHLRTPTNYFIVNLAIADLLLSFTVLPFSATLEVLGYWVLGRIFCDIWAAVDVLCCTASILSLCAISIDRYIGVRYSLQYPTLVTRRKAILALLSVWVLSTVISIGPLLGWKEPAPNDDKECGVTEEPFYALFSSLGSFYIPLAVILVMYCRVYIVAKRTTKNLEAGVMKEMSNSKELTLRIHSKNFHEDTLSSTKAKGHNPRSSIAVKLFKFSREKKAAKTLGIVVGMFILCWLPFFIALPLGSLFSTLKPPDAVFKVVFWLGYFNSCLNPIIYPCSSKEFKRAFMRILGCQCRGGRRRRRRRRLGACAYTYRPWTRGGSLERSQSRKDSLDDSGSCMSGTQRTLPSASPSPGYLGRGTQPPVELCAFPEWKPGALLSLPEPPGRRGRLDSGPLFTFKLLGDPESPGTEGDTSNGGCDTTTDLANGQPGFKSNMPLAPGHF
# T1 sequence (P23944 whole entry): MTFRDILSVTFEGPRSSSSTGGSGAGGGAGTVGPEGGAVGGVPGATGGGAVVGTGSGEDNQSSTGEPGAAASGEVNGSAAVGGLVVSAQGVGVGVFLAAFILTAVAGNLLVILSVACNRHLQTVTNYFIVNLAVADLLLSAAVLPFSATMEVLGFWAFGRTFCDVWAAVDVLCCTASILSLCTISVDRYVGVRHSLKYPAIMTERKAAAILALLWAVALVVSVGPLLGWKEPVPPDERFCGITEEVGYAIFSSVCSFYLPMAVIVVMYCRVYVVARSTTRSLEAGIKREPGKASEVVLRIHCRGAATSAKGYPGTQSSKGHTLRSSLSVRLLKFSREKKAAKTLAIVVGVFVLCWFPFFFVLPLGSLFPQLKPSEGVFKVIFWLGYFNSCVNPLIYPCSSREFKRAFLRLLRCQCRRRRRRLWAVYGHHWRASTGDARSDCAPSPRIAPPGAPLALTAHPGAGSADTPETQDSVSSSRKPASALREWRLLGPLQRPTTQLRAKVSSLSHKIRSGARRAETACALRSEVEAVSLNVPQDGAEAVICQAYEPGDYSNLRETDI
# T1 sequence (P43140 whole entry): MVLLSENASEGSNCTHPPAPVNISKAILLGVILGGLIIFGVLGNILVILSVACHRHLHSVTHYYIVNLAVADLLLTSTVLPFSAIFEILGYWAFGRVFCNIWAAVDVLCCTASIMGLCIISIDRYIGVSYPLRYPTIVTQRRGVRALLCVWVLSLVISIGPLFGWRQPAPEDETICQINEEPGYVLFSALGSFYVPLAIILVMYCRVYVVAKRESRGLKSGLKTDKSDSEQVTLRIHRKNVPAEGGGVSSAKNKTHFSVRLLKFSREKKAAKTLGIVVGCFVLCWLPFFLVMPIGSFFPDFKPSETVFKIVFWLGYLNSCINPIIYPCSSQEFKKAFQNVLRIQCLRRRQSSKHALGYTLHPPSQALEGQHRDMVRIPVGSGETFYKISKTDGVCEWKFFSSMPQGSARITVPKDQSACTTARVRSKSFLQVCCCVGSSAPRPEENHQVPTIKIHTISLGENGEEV
# Method in brief: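 [3H]Prazosin displacement in rat brain cortex membranes, standard binding procedure, with eight to nine concentrations of each hydrochloride salt. Specific binding was above 80% of total. LIGAND program used to obtain IC50 from inhibition of specific binding.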
# [3] = target: T2, 5-hydroxytryptamine receptor 1A (Rattus norvegicus, UniProt P19327); assay: In vitro inhibition of [3H]8-OH-DPAT binding to rat 5-HT 1a receptors.
# T2 sequence (P19327 whole entry): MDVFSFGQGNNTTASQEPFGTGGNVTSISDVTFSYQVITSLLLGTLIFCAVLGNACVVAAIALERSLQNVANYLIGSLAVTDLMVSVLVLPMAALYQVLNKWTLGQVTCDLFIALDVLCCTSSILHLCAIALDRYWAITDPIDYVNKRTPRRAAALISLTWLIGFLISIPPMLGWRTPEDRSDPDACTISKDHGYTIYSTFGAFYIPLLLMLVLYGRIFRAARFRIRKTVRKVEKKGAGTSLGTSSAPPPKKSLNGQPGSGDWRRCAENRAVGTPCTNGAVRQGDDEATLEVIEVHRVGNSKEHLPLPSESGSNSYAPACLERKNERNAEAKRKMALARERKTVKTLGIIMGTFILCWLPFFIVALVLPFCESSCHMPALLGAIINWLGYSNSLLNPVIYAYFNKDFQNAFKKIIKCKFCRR
# Method in brief: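 Rat hippocampal membranes labelled with [3H]-8-OH-DPAT by standard binding methods, in competition with eight to nine test concentrations. Specific binding was over 80% of total. IC50 derived from inhibition of specific radioligand binding by LIGAND analysis.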
# [4] = Selectivity for D2 receptor compared to 5-HT1A receptor.
# D(2) dopamine receptor = D(2) dopamine receptor (Rattus norvegicus, UniProt P61169); assay: In vitro inhibition of [3H]spiroperidol binding to rat Dopamine D2 receptors.
# D(2) dopamine receptor, sequence (P61169 whole entry): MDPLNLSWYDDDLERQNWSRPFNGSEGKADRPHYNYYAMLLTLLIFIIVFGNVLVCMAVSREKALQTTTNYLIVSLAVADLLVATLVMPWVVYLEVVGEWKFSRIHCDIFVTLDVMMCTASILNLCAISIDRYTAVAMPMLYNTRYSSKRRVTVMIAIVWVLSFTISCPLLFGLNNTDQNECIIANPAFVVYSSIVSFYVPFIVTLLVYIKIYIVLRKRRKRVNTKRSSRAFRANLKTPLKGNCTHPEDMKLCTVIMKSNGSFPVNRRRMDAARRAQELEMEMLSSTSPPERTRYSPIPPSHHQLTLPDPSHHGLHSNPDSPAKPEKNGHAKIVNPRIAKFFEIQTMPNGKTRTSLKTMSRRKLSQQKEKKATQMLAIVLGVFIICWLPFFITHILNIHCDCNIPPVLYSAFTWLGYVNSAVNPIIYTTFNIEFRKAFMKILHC
Selectivity [1],IC50 [2] [nM],IC50 [3] [nM],Selectivity [4],IC50 (D(2) dopamine receptor) [nM],SMILES
100,1000,10,320,3200,COc1ccccc1N1CCN(CCN[C@@H]2CCCc3c(OC)cccc32)CC1
,770,,,870,COc1ccccc1N1CCN(CCC(=O)N[C@@H]2CCCc3c(OC)cccc32)CC1
29,,,49,,COc1ccccc1N1CCN(CCNC2CCCc3c(OC)cccc32)CC1 (configuration not stated)
,33,1.3,,,COc1ccccc1N1CCN(CCC[C@@H]2CCCc3c(OC)cccc32)CC1
19,649,34,68,2300,COc1ccccc1N1CCN(CCCN[C@H]2CCCc3c(OC)cccc32)CC1
,0.8,1.6,,,COc1ccccc1N1CCN(CCC[C@H]2CCCc3c(OC)cccc32)CC1
252,580,2.3,261,600,COc1cccc2c1CCC[C@H]2CCCN1CCN(c2ccccn2)CC1
243,1700,7,271,1900,COc1ccccc1N1CCN(CCCN[C@@H]2CCCc3c(OC)cccc32)CC1
88,,,106,,COc1ccccc1N1CCN(CCCNC2CCCc3c(OC)cccc32)CC1 (configuration not stated)
14,61,4.3,205,880,COc1cccc2c1CCC[C@@H]2CCCN1CCN(c2ccccc2)CC1
396,950,2.4,254,610,COc1cccc2c1CCC[C@H]2CCCN1CCN(c2ccccc2)CC1
,240,,,2600,COc1ccccc1N1CCN(CCC(=O)N[C@H]2CCCc3c(OC)cccc32)CC1
,,2.5,,,NCCCC1(CCCN)CCc2cccc(O)c2C1
122,,,259,,COc1cccc2c1CCCC2CCCN1CCN(c2ccccn2)CC1 (configuration not stated)
19,85,4.5,196,880,COc1cccc2c1CCC[C@@H]2CCCN1CCN(c2ccccn2)CC1
33,228,7,93,650,COc1ccccc1N1CCN(CCN[C@H]2CCCc3c(OC)cccc32)CC1
86,,,220,,COc1cccc2c1CCCC2CCCN1CCN(c2ccccc2)CC1 (configuration not stated)
